Measured values as given in ChEMBL document CHEMBL1142577, “Asimitrin and 4-hydroxytrilobin, new bioactive annonaceous acetogenins from the seeds of Asimina triloba possessing a bis-tetrahydrofuran ring” (J Nat Prod, 2005).
≈ marks a conversion by molar mass, not a printed value.

How the values were obtained:
Artemia = assay: Toxicity in brine shrimp; assay type: organism-based; settings: in vivo
How it was run: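 Brine shrimp lethality test (BST) on brine shrimp larvae, run routinely on extracts, fractions and isolated compounds, with lethality as the read-out.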

A549 = assay: Cytotoxicity against human A549 cells after 7 days by MTT assay; assay type: functional; settings: A549, 168 h, read-out: ED50 (the source's name)
How it was run: (§1)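 Seven-day in vitro MTT cytotoxicity test on human tumour lines, run with adriamycin as positive control under standard protocols. Cell line origins: A-549 lung carcinoma, MCF-7 breast carcinoma, HT-29 colon adenocarcinoma, A-498 kidney carcinoma, PC-3 prostate adenocarcinoma, MIA PaCa-2 pancreatic carcinoma.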

MCF7 = assay: Cytotoxicity against human MCF7 cells after 7 days by MTT assay; assay type: functional; settings: MCF7, 168 h, read-out: ED50 (the source's name); how it was run: as §1
HT-29 = assay: Cytotoxicity against human HT-29 cells after 7 days by MTT assay; assay type: functional; how it was run: as §1
PC-3 = assay: Cytotoxicity against human PC-3 cells after 7 days by MTT assay; assay type: functional; how it was run: as §1
MIA PaCa-2 = assay: Cytotoxicity against human MIA PaCa2 cells after 7 days by MTT assay; assay type: functional; how it was run: as §1
A498 = assay: Cytotoxicity against human A-498 cells after 7 days by MTT assay; assay type: functional; settings: A498, 168 h, read-out: ED50 (the source's name); how it was run: as §1

Structure (SMILES) | LC50 (Artemia) [×10⁻² ug/ml] | EC50 (A549) [µg/mL] | EC50 (MCF7) [µg/mL] | ED50 (HT-29) | ED50 (PC-3) | ED50 (MIA PaCa-2) [×10⁻⁴ ug/ml] | EC50 (A498) [µg/mL] | EC50 (HT-29; Homo sapiens, HT-29, 168 h, read-out: ED50 (the source's name)) [µg/mL] | EC50 (PC-3; Homo sapiens, PC-3, 168 h, read-out: ED50 (the source's name)) [µg/mL] | EC50 (MIA PaCa-2; Homo sapiens, MIA PaCa-2, 168 h, read-out: ED50 (the source's name)) [µg/mL]
CCCCCCCCCC[C@@H](O)[C@H]1CC[C@@H]([C@H]2CC[C@H]([C@H](O)CCCCC(O)CCCCC[C@@H](O)CC3=C[C@H](C)OC3=O)O2)O1 (stereo not given in full) | 7 | 1.54 (≈ 2.41 µM) | 3.79 (≈ 5.93 µM) | 1.54 ×10⁻⁶ ug/ml | 2.01 ×10⁻⁴ ug/ml | 2.01 | 0.0362 (≈ 0.0567 µM) |  |  | 
CCCCCCCCCC[C@@H](O)[C@H]1CC[C@H]([C@H]2C[C@@H](O)[C@H]([C@H](O)CCCCCCCCCC[C@@H](O)CC3=C[C@H](C)OC3=O)O2)O1 [ASIMITRIN] | 2.07 | 1.19 (≈ 1.86 µM) | 2.12 (≈ 3.32 µM) | 1.19 ×10⁻⁴ ug/ml | 1.72 ×10⁻⁶ ug/ml | 2.11 | 0.75 (≈ 1.17 µM) |  |  | 
COc1cccc2c1C(=O)c1c(O)c3c(c(O)c1C2=O)C[C@@](O)(C(=O)CO)C[C@@H]3O[C@H]1C[C@H](N)[C@H](O)[C@H](C)O1 [DOXORUBICIN] |  | 0.00622 (≈ 0.0114 µM) | 0.953 (≈ 1.75 µM) |  |  |  | 0.00286 (≈ 0.00526 µM) | 0.0287 (≈ 0.0528 µM) | 0.0577 (≈ 0.106 µM) | 0.0061 (≈ 0.0112 µM)
